From ChEMBL document CHEMBL1132106, “Synthesis, biological activity, and conformational analysis of four seco-D-15,19-bisnor-1alpha,25-dihydroxyvitamin D analogues, diastereomeric at C17 and C20” (1999)

Experiments:
HL-60 = experiment: In vitro induction of cell differentiation in HL-60 cells relative to 1,25(OH)2D3 (100); format: functional, Homo sapiens
In short: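 HL-60 cells seeded at 4×10^4 cells/mL in RPMI 1640 with 20% FCS and gentamycin, 37 °C, 5% CO2. Compounds added in ethanol (final <0.2%) one day later, then cultured 4 days. Differentiation read as NBT reduction: 1×10^6 cells/mL mixed with PMA (200 ng/mL) and NBT ([…]), 30 min at 37 °C. Formazan-positive cells counted by hemacytometer.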

[1] = target: T1, Vitamin D-binding protein (Rattus norvegicus) (UniProt P04276); experiment: Binding affinity for rat vitamin D binding protein (DBP) relative to 1,25(OH)2D3 (100)
T1 sequence (whole entry): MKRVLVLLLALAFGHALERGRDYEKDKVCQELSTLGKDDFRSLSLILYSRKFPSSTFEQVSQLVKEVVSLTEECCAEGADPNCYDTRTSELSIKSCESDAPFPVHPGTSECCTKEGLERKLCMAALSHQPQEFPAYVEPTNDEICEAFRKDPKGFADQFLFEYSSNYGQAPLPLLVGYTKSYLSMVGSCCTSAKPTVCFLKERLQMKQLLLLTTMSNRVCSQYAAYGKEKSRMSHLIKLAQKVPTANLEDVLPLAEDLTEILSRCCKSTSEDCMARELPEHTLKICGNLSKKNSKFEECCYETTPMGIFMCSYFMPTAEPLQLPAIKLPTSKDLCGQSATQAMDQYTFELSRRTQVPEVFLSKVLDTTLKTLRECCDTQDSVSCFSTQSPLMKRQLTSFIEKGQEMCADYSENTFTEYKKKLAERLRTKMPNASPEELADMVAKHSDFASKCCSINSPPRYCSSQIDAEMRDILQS

[2] = target: T2, Vitamin D3 receptor (Sus scrofa) (UniProt A3RGC1); experiment: Binding affinity for porcine intestinal Vitamin D3 receptor (VDR) relative to 1,25(OH)2D3 (100)
T2 sequence (whole entry): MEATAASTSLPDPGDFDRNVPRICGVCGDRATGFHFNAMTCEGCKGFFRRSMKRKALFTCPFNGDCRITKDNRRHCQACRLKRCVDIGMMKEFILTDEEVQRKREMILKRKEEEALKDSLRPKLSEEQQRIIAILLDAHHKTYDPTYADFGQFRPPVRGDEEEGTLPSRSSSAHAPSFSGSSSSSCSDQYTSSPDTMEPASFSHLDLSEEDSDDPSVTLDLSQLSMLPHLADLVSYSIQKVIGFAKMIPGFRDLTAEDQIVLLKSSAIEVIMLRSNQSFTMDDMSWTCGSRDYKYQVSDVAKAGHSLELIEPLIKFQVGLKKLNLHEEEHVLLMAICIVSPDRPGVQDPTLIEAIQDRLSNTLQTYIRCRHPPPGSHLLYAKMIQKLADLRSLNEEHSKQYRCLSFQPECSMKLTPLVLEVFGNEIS
In short: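 Competition with [3H]1,25(OH)2D3 for receptor in high-speed supernatant of normal pig intestinal mucosa homogenate. Incubated 20 h at 4 °C, then dextran-coated charcoal phase separation. Relative affinity from the concentration displacing 50% of tracer, referenced to 1,25(OH)2D3 at 100%.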

Gallus gallus = experiment: In Vivo evaluation for the calcemic activity in vitamin D-replete normal in ICA chick; format: functional
[3] = target: T3, Vitamin D-binding protein (Homo sapiens) (UniProt P02774); experiment: Binding affinity for human vitamin D binding protein (hDBP) relative to 1,25(OH)2D3 (100)
T3 sequence (whole entry): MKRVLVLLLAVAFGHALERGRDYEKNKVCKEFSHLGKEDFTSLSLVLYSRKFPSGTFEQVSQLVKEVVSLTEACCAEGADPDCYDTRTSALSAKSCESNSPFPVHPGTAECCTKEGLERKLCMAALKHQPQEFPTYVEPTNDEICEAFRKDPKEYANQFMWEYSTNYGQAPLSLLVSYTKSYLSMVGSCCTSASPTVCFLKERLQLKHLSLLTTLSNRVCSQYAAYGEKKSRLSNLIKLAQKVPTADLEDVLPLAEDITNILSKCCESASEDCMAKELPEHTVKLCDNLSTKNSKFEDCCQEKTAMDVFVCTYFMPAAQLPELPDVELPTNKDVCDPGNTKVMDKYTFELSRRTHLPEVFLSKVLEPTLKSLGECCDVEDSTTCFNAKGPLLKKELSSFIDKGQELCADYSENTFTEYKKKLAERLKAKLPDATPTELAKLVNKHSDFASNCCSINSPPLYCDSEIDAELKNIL
In short: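 Competition with [3H]1,25(OH)2D3 for human serum DBP (0.18 μM), purified by affinity chromatography. Ligands added in 5 μL ethanol. Incubated 3 h at 4 °C in 0.01 M Tris-HCl with 0.154 M NaCl, pH 7.4. Bound and free separated with cold dextran-coated charcoal. Activity expressed relative to 1,25(OH)2D3 set at 100.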

Mus musculus [4] = experiment: Hypercalcemic effect by daily sc injection of compound was measured as serum calcium concentration in vitamin D-replete normal NMRI mice relative to 1,25(OH)2D3 (100); format: functional
In short: (§1)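 Vitamin D-replete normal NMRI mice given compound or solvent by daily subcutaneous injection for 7 consecutive days. Serum calcium concentration used as the read-out.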

MCF7 [5] = experiment: Antiproliferative activity on MCF-7 cells relative to 1,25(OH)2D3 (100); format: functional, Homo sapiens
In short: (§2)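 MCF-7 cells grown in DMEM/F12 with 10% heat-inactivated FCS, glutamine, penicillin and streptomycin, 37 °C, 5% CO2. Seeded at 5×10^3 cells/well. Compounds added after 24 h and incubated 72 h. Then 1 μCi [3H]thymidine per well for 4 h, cells harvested and radioactivity counted. Triplicate cultures. Activity expressed relative to 1,25(OH)2D3 set at 100.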

Keratinocyte cell line [6] = experiment: Inhibition of human skin keratinocyte proliferation relative to 1,25(OH)2D3 (100); format: functional
In short: (§3)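 Human foreskin keratinocytes isolated by overnight Dispase digestion and grown in serum-free keratinocyte medium with pituitary extract and EGF. Seeded at 5×10^3 cells/well in medium without insulin. After 1 day, serial dilutions added in ethanol (<0.2% final) for 72 h. Then [3H]thymidine 1 μCi/well for 2 h and incorporation counted.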

Keratinocyte cell line [7] = experiment: In vitro proliferative activity on keratinocyte cells; format: functional, Homo sapiens; in short: as §3
Mus musculus [8] = experiment: In Vivo evaluation for the calcemic activity in vitamin D-replete normal in NMRI mice; format: functional; in short: as §1
MCF7 [9] = experiment: In vitro cell proliferative activity on MCF-7 cells; format: functional, Homo sapiens; in short: as §2
[10] = target: T1, Vitamin D-binding protein (Rattus norvegicus); experiment: Binding affinity for rat Vitamin D binding protein

Row | SMILES | Relative activity (HL-60) | Relative binding affinity [1] | Relative binding affinity [2] | ICA (Gallus gallus) | Relative binding affinity [3] | Hypercalcemic activity relative to 1,25(OH)2D3 (=100) (Mus musculus [4]) | Relative activity (MCF7 [5]) | Relative activity (Keratinocyte cell line [6]) | further results
1 | C=C1/C(=C\C=C2/CCC[C@]3(C)[C@@H]([C@@H](C)[C@@H](C)CCC(C)(C)O)CC[C@@H]23)C[C@@H](O)C[C@@H]1O | 8 | 0.25 | 1 | 0.1 | – | – | – | – | –
2 | C=C1/C(=C\C=C2/CCC[C@]3(C)[C@@H]([C@@H](C)CCCC(C)(C)O)CC[C@@H]23)C[C@@H](O)C[C@@H]1O | 3000 | – | 88 | – | 0.2 | 800 | – | – | –
3 | C=C1/C(=C\C=C2/CCC[C@]3(C)[C@@H]([C@@H](C)[C@H](C)CCC(C)(C)O)CC[C@@H]23)C[C@@H](O)C[C@@H]1O | 11900 | 0.25 | 2000 | 50 | – | – | – | – | –
4 | C[C@H](CCCC(C)(C)O)[C@H](C)[C@@]1(C)CCC/C(=C\C=C2C[C@@H](O)C[C@H](O)C2)C1 | 75 | – | 8 | – | 0 | 0.25 | 75 | 60 | –
5 | C[C@H](CCCC(C)(C)O)[C@H]1CC[C@H]2/C(=C/C=C3C[C@@H](O)C[C@H](O)C3)CCC[C@]12C | 90 | – | 30 | – | 48 | 0.3 | – | – | –
6 | C[C@H]([C@@H](C)CCCC(C)(C)O)[C@@]1(C)CCC/C(=C\C=C2C[C@@H](O)C[C@H](O)C2)C1 | 10 | – | 10 | – | 0 | 0.25 | 40 | 80 | –
7 | C[C@@H](CCCC(C)(C)O)[C@H](C)[C@@]1(C)CCC/C(=C\C=C2C[C@@H](O)C[C@H](O)C2)C1 | 70 | – | 9 | – | 0 | 25 | 90 | 85 | –
8 | C=C1/C(=C\C=C2/CCC[C@]3(C)[C@@H]([C@H](C)[C@H](C)CCC(C)(C)O)CC[C@@H]23)C[C@@H](O)C[C@@H]1O | 1.3 | 0.45 | 1.7 | 25 | – | – | – | – | –
9 | C=C1/C(=C\C=C2/CCC[C@]3(C)[C@@H]([C@H](C)[C@@H](C)CCC(C)(C)O)CC[C@@H]23)C[C@@H](O)C[C@@H]1O | 100 | 67 | 33 | 50 | – | – | – | – | –
10 | C=C1/C(=C\C=C2/CCC[C@]3(C)[C@@H]([C@H](C)OCCC(C)(C)O)CC[C@@H]23)C[C@@H](O)C[C@@H]1O [MAXACALCITOL] | 197 | – | 18 | – | 0 | 0.3 | – | – | –
11 | C[C@H](CCCC(C)(C)O)[C@@H](C)[C@@]1(C)CCC/C(=C\C=C2C[C@@H](O)C[C@H](O)C2)C1 | 1000 | – | 45 | – | 3 | 13 | 2000 | 5000 | –
12 | C=C1/C(=C/C=C2/CCC[C@]3(C)C([C@H](C)CC#CC(C)(C)O)=CC[C@@H]23)C[C@@H](O)C[C@@H]1O | 950 | – | 85 | – | 0 | 8 | – | – | –
13 | C=C1/C(=C\C=C2/CCC[C@]3(C)[C@@H]([C@H](C)CCCC(C)(C)O)CC[C@@H]23)C[C@@H](O)C[C@@H]1O [CALCITRIOL] | – | – | – | 100 | – | – | – | – | Activity (HL-60): 100; Activity (Keratinocyte cell line [7]): 100; Ca2+ serum (Mus musculus [8]): 100; Activity (MCF7 [9]): 100; Binding affinity [3]: 100; Binding affinity [2]: 100; Binding affinity [10]: 100
